Test system: luciferase expression in liver
Assay: HD-stimulated expression after tail vein dosing, luciferase in liver by BLI
Type: in vivo, mice
Conditions: HD-stimulation, 5 min delay, 1 μg pGL3, 0.8 nmol peptide
Summary of the method: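 Albino ICR mice (three per group) received polyplex (1 μg pGL3, 0.8 nmol PEGylated peptide) in 50 μl HBM (5 mM Hepes, 0.27 M mannitol, pH 7.4) by tail vein. Saline at 9 wt/vol% body weight (1.8-2.25 ml) was given by tail vein over 5 sec. At 24 hrs, liver BLI under 3% isofluorane, 5 min after i.p. D-luciferin (2.4 mg). Mean and standard deviation reported.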

| Substance | gene transfer compared with peptide 1 polyplexes (in words) | fold lower gene transfer relative to peptide 4 polyplexes |
| --- | --- | --- |
| (Acr-DLys)3-Acr-DLys-Cys-PEG [1D] | equivalent |  |
| (Acr-DLys4)3-Acr-DLys-Cys-PEG [4D] |  | 5 fold |
